Results reported in ChEMBL document CHEMBL4387788, “Brominated Azaphilones from the Sponge-Associated Fungus Penicillium canescens Strain 4.14.6a” (J Nat Prod, 2019).

Legend:
[1] = test system: L5178Y; test: Cytotoxicity against mouse L5178Y cells assessed as reduction in cell viability incubated for 72 hrs by MTT assay; format: functional, cell-based
In short: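 MTT assay on L5178Y mouse lymphoma cells. Kahalalide F was the positive control; 0.1% ethylene glycol monomethyl ether in DMSO was the negative control.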

[2] = test system: A2780; test: Cytotoxicity against human A2780 cells assessed as reduction in cell viability incubated for 72 hrs by MTT assay; format: functional, cell-based; details: A2780, 72 h
In short: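 A2780 human ovarian cancer cells were seeded at 9500 cells/well and, after 24 h, exposed to 3.6-fold serial dilutions of compound for 72 h. MTT (5 mg/mL in PBS) was added, and the formazan was dissolved in DMSO. Absorbance was read at 544 and 690 nm. Cisplatin was the positive control and 0.9% sodium chloride the negative control.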

COC1=CC(=O)C[C@@H](C)[C@]12Oc1cc(OC)cc(OC)c1C2=O
IC50 [1]: > 10 µM
IC50 [2]: > 10 µM

COC1=CC(=O)C[C@@H](C)[C@]12Oc1c(Cl)c(OC)cc(OC)c1C2=O [GRISEOFULVIN]
IC50 [1]: > 10 µM
IC50 [2]: > 10 µM

COc1cc(O)c(C(=O)c2c(C)cc(O)cc2OC)c(O)c1Cl
IC50 [1]: > 10 µM
IC50 [2]: > 10 µM

C=C(C)C1(O)OC(=O)C=C1OC (stereo not drawn) [PENICILLIC ACID]
IC50 [1]: 8.9 µM
IC50 [2]: > 10 µM

COc1cc(C[C@]23COC(/C=C/C=C/C=C/C(=O)O)=CC2=C(Br)C(=O)[C@](C)(OC(=O)C[C@H](O)C[C@@H](C)O)C3=O)c(C(C)=O)c(O)c1O
IC50 [1]: 13.9 µM
IC50 [2]: 37 µM

COC(=O)[C@@]12C(O)=C(C)C(=O)[C@]1(C)C(C)=C[C@H]1[C@]34CC[C@H](OC(C)=O)C(C)(C)[C@H]3[C@H](C[C@@]12C)OC4=O
IC50 [1]: > 10 µM
IC50 [2]: > 10 µM

COc1cc(O)c(C(=O)c2c(C)cc(O)cc2OC)c(O)c1
IC50 [1]: > 10 µM
IC50 [2]: > 10 µM

COC(=O)c1c(O)cc(OC)c(Cl)c1Oc1c(C)cc(OC)cc1OC
IC50 [1]: > 10 µM
IC50 [2]: > 10 µM

C/C=C1\NC(=O)[C@H](Cc2ccccc2)NC(=O)[C@@H](C(C)C)NC(=O)[C@@H]([C@@H](C)CC)NC(=O)[C@H](NC(=O)[C@H](NC(=O)[C@H](CCCN)NC(=O)[C@H]2CCCN2C(=O)[C@H](NC(=O)[C@@H](NC(=O)[C@@H](NC(=O)[C@H](NC(=O)CCCC(C)C)C(C)C)[C@@H](C)O)C(C)C)C(C)C)[C@@H](C)CC)[C@@H](C)OC(=O)[C@H](C(C)C)NC1=O
IC50 [1]: 4.3 µM

COc1cc(O)cc(C)c1C(=O)c1c(O)c(Cl)c(OC)c(Cl)c1O
IC50 [1]: > 10 µM
IC50 [2]: > 10 µM

COC(=O)Cc1cc(O)cc(O)c1C(C)=O
IC50 [1]: > 10 µM
IC50 [2]: > 10 µM

COc1cc(O)c2c(=O)c3c(C)cc(O)cc3oc2c1
IC50 [1]: > 10 µM
IC50 [2]: > 10 µM

COC(=O)Cc1cc(OC)cc(O)c1C(C)=O
IC50 [1]: > 10 µM
IC50 [2]: > 10 µM

COC(=O)c1c(O)cc(OC)c(Cl)c1Oc1c(C)cc(O)cc1OC
IC50 [1]: > 10 µM
IC50 [2]: > 10 µM

Cc1cc(O)cc2oc3cc(O)cc(O)c3c(=O)c12 [NORLICHEXANTHONE]
IC50 [1]: > 10 µM
IC50 [2]: > 10 µM

COc1cc(C[C@]23COC(/C=C/C=C/C=C/C(=O)O)=CC2=C(Br)C(=O)[C@@](C)(OC(=O)C[C@H](O)C[C@@H](C)O)C3=O)c(C(C)=O)c(O)c1O
IC50 [1]: 8.9 µM
IC50 [2]: 2.7 µM

CC1(C)C=Cc2cc3c(cc2O1)c(C[C@@H]1NC(=O)C2=CCCN2C1=O)c1n3C=CC1(C)C
IC50 [1]: > 10 µM
IC50 [2]: > 10 µM
